Runt-SMMHC FRET: Runt domain-CBFb-SMMHC interaction inhibition | AID 1434 | 0.74% of 220,000 active | Cerulean-Runt/Venus-CBFb-SMMHC FRET ratio 530/480, 1 h | inhibition, % at 20 µM;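 active = mean inhibition across duplicate retests at 20 µM reaching about 50%, limit read from the data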;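 note: 0% = DMSO wells and 100% = wells with excess untagged CBFb-SMMHC; inhibitors lower the FRET ratio by blocking Runt binding to CBFb-SMMHC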
Runt-CBFb FRET: inhibitors of human RUNX1 Runt domain binding to CBFb; Q01196+Q13951; Cerulean-Runt/Venus-CBFb FRET ratio 530/480, 1 h; inhibition, % at 20 µM; 0.46% of 220,000 active; AID 1496;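 active = inhibition over about 50% at 20 µM in the single-dose screen, limit read from the data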;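 note: 0% = DMSO wells and 100% = excess unlabeled CBFb competitor control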
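System: Cerulean-labeled Runt domain protein | Quantity: 100 nM of each labeled protein | Schedule: 1 h compound exposure, room temperature | Detection: Fluorescence energy transfer, 422 nm excitation, 530/480 nm emission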
RanGTP-Imp inh: inhibitors of RanGTP-importin-beta interaction, primary screen, biochemical, FRET, CFP-Ran, YFP-importin-beta, homogeneous. cell-free CFP-Ran/YFP-importin-beta FRET ratio. inhibition, % (concentration not given with the values). 1.1% of 300,000 active. AID 2216;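 active = more than half of the replicate wells show a fall in the fluorescence ratio signal beyond about 16%, limit read from the data, passing the limit was not always enough; inconclusive = exactly half of the replicate wells pass the set limit; inactive = fewer than half of replicates pass the limit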;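 note: 0% = DMSO wells and 100% = Ran loaded with GDP instead of GTP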
Tb hexokinase: T. brucei hexokinase 1 inhibition; recombinant TbHK1, G6PDH-coupled NADH A340; AID 1430; 0.11% of 220,000 active; inhibition, % at 10 µM;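 active = inhibition of 50% or more in the single-dose primary screen; inactive = inhibition below 50%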
14-3-3 Bad inh: disrupts binding of bovine 14-3-3 zeta to phospho-Bad peptide | TR-FRET 14-3-3zeta/Dy647-pBad peptide displacement, 1 h | inhibition, % at 21.7 µM | 0.71% of 220,000 active | P63103 | AID 781;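 active = inhibition above about 70%, limit read from the data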;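 note: 0% = full 14-3-3 plus peptide FRET controls and 100% = background without 14-3-3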
Target sequence (P63103 whole entry, looked up): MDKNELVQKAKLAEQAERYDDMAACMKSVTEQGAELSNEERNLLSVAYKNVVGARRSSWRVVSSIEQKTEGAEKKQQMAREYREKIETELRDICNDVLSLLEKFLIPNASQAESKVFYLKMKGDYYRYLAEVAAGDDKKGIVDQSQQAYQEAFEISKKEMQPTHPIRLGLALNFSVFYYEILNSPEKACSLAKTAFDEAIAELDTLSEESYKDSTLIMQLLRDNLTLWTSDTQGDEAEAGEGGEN
Hck Nef HTS: human Hck-Nef kinase inhibition. P08631. Recombinant Hck-YEEI plus Nef, Z-Lyte FRET kinase assay. inhibition, % at 20 µM. 0.68% of 220,000 active;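 active = Hck-Nef kinase inhibition above about 50%, limit read from the data; inactive = inhibition below that limit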;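 note: 0% = DMSO with Hck plus Nef and 100% = Hck alone without Nef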
The depositor's hits bear a star; ? = inconclusive; . = no result shown; [ ] = another dose, or the depositor's remark. Hits are enriched below; roughly 2.2% of the tested compounds scored in any of these assays.

SMILES	Runt-SMMHC FRET	Runt-CBFb FRET	RanGTP-Imp inh	Tb hexokinase	14-3-3 Bad inh	Hck Nef HTS
COc1ccc(NC2=NCC(=O)N2Cc2cccs2)cc1	-1	-4	3	-9	75*	0
CCOC(=O)c1[nH]c2c(c1-c1ccccc1)C(=O)CC(c1ccc(OC)c(OC)c1)C2 (stereo not given)	3	102*	1	-2	11	5
O=C(Cn1nnc(-c2ccccc2F)n1)OCC(=O)c1ccccc1	-1	2	-3	-1	4	-7
CC(=O)Oc1ccc(C(=O)Nc2cccc3c2CCCC3)cc1	.	.	-2	.	.	.
CN(C)S(=O)(=O)c1cccc(-n2sc3ccccc3c2=O)c1	35	-27	.	86*	-8	-12
O=c1c2ccccc2oc2cc(C#CC3(O)CCCCC3)ccc12	.	.	-3	.	.	.
CN1C(=O)C(=O)/C(=C(/O)c2ccc(Br)cc2)C1c1ccc(F)cc1 (stereo not given)	.	.	7	.	.	.
Oc1c(Cl)cc(Cl)cc1/C=N/NC(=S)NC1CC2C=CC1C2 (stereo not given)	90*	12	9	-9	-11	-88
COc1cc2c(C(=O)Nc3ccc4c(c3)OCO4)cn(CC(C)C)c(=O)c2cc1OC	1	-14	22*	-28	.	8
CCCOc1ccc([C@@H]2C3CN(C(=O)OCC)CC=C3C(C#N)=C(N)C2(C#N)C#N)cc1OC (stereo not given in full)	8	0	5	-10	10	2
O=C1Nc2ccc([N+](=O)[O-])cc2C1(O)N1CCCCCC1 (stereo not given)	-7	-2	-2	-31	24	1
C/C(=N\OCC(=O)Nc1c(C)cc(C)cc1C)c1ccc2c(c1)OCCO2	1	-2	-1	-2	8	4
Cc1cccn2c(=O)c(/C=C(\C#N)C(=O)NC3CCS(=O)(=O)C3)c(N3CCC(C)CC3)nc12 (stereo not given)	63*	19	84*	0	2	39
COc1cccc(C(=O)NCC(=O)NCc2cc(=O)n(C)c(=O)n2C)c1	.	.	2	.	.	.
Cc1ccc(C)c(N2CCN(C(=O)c3ccc4nc(-c5ccco5)c(-c5ccco5)nc4c3)CC2)c1	-2	-3	52*	-12	3	7
CN1CCCC1CCNc1ccc2c(=O)c3ccccc3oc2c1 (stereo not given)	.	.	49*	.	.	.
N#C/C(=C\c1ccc(N2CCOCC2)o1)C(=O)NCCc1ccccc1	94*	14	53*	-4	-13	11
COC(=O)c1cc(=O)nc2sc(-c3cccs3)nn12	-1	0	-1	-25	4	1
CCOC(=O)c1cnc(-n2nc(C)cc2C)nc1Nc1ccc(C)cc1	-4	3	1	-11	-5	2
CCOc1ccc2nc(NCCNC(=S)NCCCN(C)C)c(C#N)cc2c1	92*	19	93*	9	-12	-33
CCCCCCNC(=O)c1c(N)n(/N=C/c2ccco2)c2nc3ccccc3nc12	.	.	.	-30	.	22
CCOC(=O)C(=O)Cc1nc2ccccc2s1	-1	1	52*	-17	-17	5
CC1CCCN(c2nc3ccccc3nc2C(C#N)C(=O)OC2CCCCC2)C1 (stereo not given)	-45	-1	.	11	6	0
N#C[C@@H]1[C@@H]2C(=O)N(c3ccc4c(c3)OCCO4)C(=O)[C@@H]2C2c3ccccc3C=CN21 (stereo not given in full)	-59	-17	19*	-11	1	1
O=S(=O)(c1cccs1)N1CCCc2cccc(O)c21	3	5	-2	-3	74*	8
SMILES	Runt-SMMHC FRET	Runt-CBFb FRET	RanGTP-Imp inh	Tb hexokinase	14-3-3 Bad inh	Hck Nef HTS
CN1CCN(c2ccc([N+](=O)[O-])cc2NC(=O)c2ccccc2)CC1	1	-4	6	-9	77*	2
[O-][n+]1c2ccccc2cc2ccccc21	.	.	79*	.	.	.
CC(C)(C)c1ccc(-n2ncc3c2CCCC3NC(=O)CCCn2cncn2)cc1 (stereo not given)	.	.	0	.	.	.
Cc1nc(Nc2ccccc2)sc1-c1ccccc1	-4	1	2	-3	-6	-1
O=S(=O)(c1ccc2nc(Cc3cccc(C(F)(F)F)c3)[nH]c2c1)N1CCOCC1	1	-1	5	-16	10	1
COc1ccc(-c2ccc(/C=N/NC(=O)c3cccnc3)o2)c([N+](=O)[O-])c1	-95	-26	-31	-1	79*[fluorescence artefact?]	-2
CCOC(=O)C(NC(=O)CC)(Nc1sc2c(c1C(=O)OC)CCN(C)C2)C(F)(F)F (stereo not given)	32	8	38*	-13	-6	0
COc1cc([C@@H]2[C@H]3CNCC=C3C(C#N)=C(N)C2(C#N)C#N)ccc1OC(C)C	52	7	63*	-7	4	17
COc1ccc2[nH]c3c(C)c4ccncc4c(C)c3c2c1	22	11	45*	-7	50	-4
CCn1cc(C2C(C(=O)Nc3cc(C)ccn3)=C(C)NC3=C2C(=O)CC(C)(C)C3)c(C)n1 (stereo not given)	69*	28	3	-19	1	28
COc1ccc(Cl)cc1S(=O)(=O)N1CCC(C(=O)N2CCOCC2)CC1	.	.	1	.	.	.
NS(=O)(=O)c1ccc(-c2ccc(/C=C3\C(=O)Nc4cc(Cl)ccc43)o2)cc1	34	49	5	-11	75*	7
CCOc1ccccc1Nc1nc(-c2sc(NC(=O)c3ccccc3)nc2C)cs1	2	8	-1	-26	40	-1
COc1cc(C(=O)Nc2nnc(C)s2)c([N+](=O)[O-])cc1OC	-3	1	-2	-23	2	9
COc1ccc(C2=C/C(=C/c3cccnc3)C(=O)O2)cc1OC	-60	-16	-15	-10	-16	-2
Cc1ccc2nc3c(cc(C(=O)NC4CCCC4)c(=N)n3C3CCCCC3)c(=O)n2c1	.	.	182*	.	.	.
CCCC(=O)Nc1nn(CCC)c2nc3ccccc3cc12	4	8	8	3	35	14
C=CCn1c2ccccc2c(=O)c2cc(C#CC3(O)CCCCC3)ccc21	.	.	161*	.	.	.
Cc1ccc(C2C3=C(CC(C)(C)CC3=O)Nc3[nH]c(=S)[nH]c(=O)c32)cc1 (stereo not given)	71*	18	.	.	16	.
CCOC(=O)N1CCN(C(=O)CSC2=NS(=O)(=O)c3ccccc3N2)CC1	.	.	2	.	.	.
O=c1oc2ccc3ccccc3c2cc1-c1nc2ccccc2o1	.	.	126*	11	.	0
NN=C1c2cc([N+](=O)[O-])ccc2-c2ccc([N+](=O)[O-])cc21	-5	41	0	24	76*	29
CCn1nc(NC(=O)C(C)(C)C)c2cc3cccc(C)c3nc21	.	.	47*	.	.	.
CC(=O)Nc1ccc(C(=O)NCC2CCCCC2)cc1	.	.	4	.	.	.

Screening results as filed in PubChem BioAssay.
